Experimental data: ChEMBL document CHEMBL2396599, “Design of cell-permeable stapled peptides as HIV-1 integrase inhibitors” (J Med Chem, 2013); call rule not given here
Starred links: 1 amine or outer side, 2 acyl side, 3 side chain; linkers in the order of their positions; H or OH if unused. Positions of bridges follow the written chain, without caps; N, C: chain ends. Non-standard residues stand in square brackets, D forms with d. Residues, ends and D or L forms follow the SMILES beside them. αMeNva(5-ylidene) = C[C@@](CCC=[*:3])(N[*:1])C(=O)[*:2]; X1 = C[C@@](CCCCC=[*:3])(N[*:1])C(=O)[*:2]; X3 = C=CCCCC[C@](C)(N[*:1])C(=O)[*:2]; X2 = C=CC[C@](C)(N[*:1])C(=O)[*:2]; S5 = C=CCCC[C@](C)(N)C(=O)O

Key:
[1] = molecular target: T1, Human immunodeficiency virus type 1 integrase (Human immunodeficiency virus 1, UniProt Q7ZJM1); experiment: Inhibition of HIV-1 His6-tagged integrase assessed as inhibition of LEDGF/p75-integrase interaction incubated 30 mins prior to flag-tagged LEDGF/p75 addition measured after 1 hr by AlphaScreen assay
Method in brief: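 IC₅₀ is the concentration giving 50% inhibition of the interaction between LEDGF/p75 and HIV-1 integrase.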

[2] = system: Human immunodeficiency virus; experiment: Antiviral activity against AMD3100-resistant Human immunodeficiency virus; format: functional, organism-based; details: Human immunodeficiency virus 1
[3] = Cytotoxicity against human MT4 cells by MTT assay; format: cell-based
Method in brief: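 CC₅₀ was the concentration causing 50% death of MT-4 cells, in the same cells used for the HIV-1 cytoprotection assay. This value feeds the CC₅₀/EC₅₀ ratio.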

[4] = system: Human immunodeficiency virus 1; experiment: Antiviral activity against Human immunodeficiency virus 1 infected in human MT4 cells assessed as inhibition of virus-induced cytopathic effect by MTT assay; format: functional, organism-based; details: Human immunodeficiency virus 1, MT4
Method in brief: (§1)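 Antiviral activity taken as the concentration giving 50% protection of HIV-1-infected MT-4 cells. Cytotoxicity was read as 50% cell death in the same cells. Therapeutic index = CC₅₀/EC₅₀.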

[5] = molecular target: T1, Human immunodeficiency virus type 1 integrase; experiment: Inhibition of wild type HIV-1 integrase 3' processing activity after 30 mins
Method in brief: (§2)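 IC₅₀ is the concentration giving 50% inhibition of HIV-1 integrase enzymatic activity, determined separately for 3′-processing and for strand transfer.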

[6] = Therapeutic index, ratio of CC50 for human MT4 cells to EC50 for Human immunodeficiency virus 1; format: cell-based; details: read-out: Ratio CC50/EC50; method in brief: as §1
[7] = molecular target: T1, Human immunodeficiency virus type 1 integrase; experiment: Inhibition of wild type HIV-1 integrase strand transfer activity after 30 mins; method in brief: as §2
MT4 = experiment: Cellular uptake in human MT4 cells at 10 to 500 uM after 1 hr by confocal microscopy; format: ADME, cell-based; details: mt4, 1 h
Method in brief: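 Fluorescein-labelled peptides were incubated with MT-4 cells for 1 h. Confocal z-stacks were taken at 0.3 step, with FITC excited at 488 nm and a cell-membrane dye at 543 nm.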

[8] = Drug uptake in human PANC1 cell nucleus at 40 uM after 1 to 3 hrs by Draq5 staining-based confocal microscopy; format: ADME; details: panc-1, 40 µM
Method in brief: (§3)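 CEM, HCT116 and Panc-1 cells were treated with the fluorescein-labelled stapled peptide for 3 h. Uptake was imaged by confocal microscopy with Draq5 nuclear staining.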

[9] = Drug uptake in human CEM cell nucleus at 40 uM after 1 to 3 hrs by Draq5 staining-based confocal microscopy; format: ADME; details: ccrf-cem; method in brief: as §3
[10] = Cellular uptake in human PANC1 cell cytoplasm at 40 uM after 1 to 3 hrs by Draq5 staining-based confocal microscopy; format: ADME; details: panc-1, 40 µM; method in brief: as §3
[11] = Cellular uptake in human CEM cytoplasm at 40 uM after 1 to 3 hrs by Draq5 staining-based confocal microscopy; format: ADME; method in brief: as §3
[12] = Cellular uptake in human HCT116 cell cytoplasm at 40 uM after 1 to 3 hrs by Draq5 staining-based confocal microscopy; format: ADME; details: hct-116, 40 µM; method in brief: as §3
[13] = Drug uptake in human HCT116 cell nucleus at 40 uM after 1 to 3 hrs by Draq5 staining-based confocal microscopy; format: ADME; details: hct-116, 40 µM; method in brief: as §3

T1 sequence (Q7ZJM1 whole entry): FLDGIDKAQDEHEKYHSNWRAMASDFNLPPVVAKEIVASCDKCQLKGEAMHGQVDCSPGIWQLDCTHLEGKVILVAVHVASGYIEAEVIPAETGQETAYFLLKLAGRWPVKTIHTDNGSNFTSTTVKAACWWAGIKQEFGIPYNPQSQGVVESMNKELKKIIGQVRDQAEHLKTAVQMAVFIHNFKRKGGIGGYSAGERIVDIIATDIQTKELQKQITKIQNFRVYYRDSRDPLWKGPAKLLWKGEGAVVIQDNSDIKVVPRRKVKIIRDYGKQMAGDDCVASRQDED

Row | SMILES | IC50 [1] [µM] | EC50 [2] [µM] | CC50 [3] [µM] | EC50 [4] [µM] | IC50 [5] [µM] | selectivity ratio [6] | IC50 [7] [µM] | Drug uptake (MT4) | Drug uptake [8] | Drug uptake [9] | Drug uptake [10] | Drug uptake [11] | Drug uptake [12] | Drug uptake [13]
1 | CC[C@H](C)[C@@H]1NC(=O)[C@H](CC(C)C)NC(=O)[C@@](C)(NC(=O)[C@H](Cc2ccccc2)NC(=O)[C@H](Cc2ccc(O)cc2)NC(=O)[C@H](C)NC(=O)[C@@H](N)[C@@H](C)O)CCC/C=C\CCC[C@@](C)(C(=O)NCC(=O)N[C@@H](CCCNC(=N)N)C(=O)N[C@@H](Cc2c[nH]c3ccccc23)C(=O)O)NC(=O)[C@H](CC(C)C)NC1=O (H-TAYF[S5]LIL[S5]GRW-OH; staple (Z) 5-9) | 5 | 4.3 | 41 | 5 | 22 | 8 | 25 | – | – | – | – | – | – | –
2 | C=CC[C@](C)(NC(=O)[C@H](CC(C)C)NC(=O)[C@H](CCCCN)NC(=O)[C@H](CC(C)C)NC(=O)[C@](C)(CC=C)NC(=O)[C@H](Cc1ccccc1)NC(=O)[C@H](Cc1ccc(O)cc1)NC(=O)[C@H](C)NC(=O)[C@@H](N)[C@@H](C)O)C(=O)NCC(=O)N[C@@H](CCCNC(=N)N)C(=O)N[C@@H](Cc1c[nH]c2ccccc12)C(=O)O (H-TAYF[X2]LKL[X2]GRW-OH) | – | – | – | – | > 333 | – | > 111 | – | – | – | – | – | – | –
3 | CC(C)C[C@@H]1NC(=O)[C@H](CCCCN)NC(=O)[C@H](CC(C)C)NC(=O)[C@@](C)(NC(=O)[C@H](Cc2ccccc2)NC(=O)[C@H](Cc2ccc(O)cc2)NC(=O)[C@H](C)NC(=O)[C@@H](N)[C@@H](C)O)CCC/C=C\CCC[C@@](C)(C(=O)NCC(=O)N[C@@H](CCCNC(=N)N)C(=O)N[C@@H](Cc2c[nH]c3ccccc23)C(=O)O)NC1=O (H-TAYF[S5]LKL[S5]GRW-OH; staple (Z) 5-9) | 14 | – | 50 | 20 | 9 | 3 | 6 | – | – | – | – | – | – | –
4 | C=CCCC[C@](C)(NC(=O)[C@H](CC(C)C)NC(=O)[C@@H](NC(=O)[C@H](CC(C)C)NC(=O)[C@](C)(CCCC=C)NC(=O)[C@H](Cc1ccccc1)NC(=O)[C@H](Cc1ccc(O)cc1)NC(=O)[C@H](C)NC(=O)[C@@H](N)[C@@H](C)O)[C@@H](C)CC)C(=O)NCC(=O)N[C@@H](CCCNC(=N)N)C(=O)N[C@@H](Cc1c[nH]c2ccccc12)C(=O)O (H-TAYF[S5]LIL[S5]GRW-OH) | > 100 | – | 18 | 11 | 15 | 1.6 | 11 | – | – | – | – | – | – | –
5 | CC(C)C[C@@H]1NC(=O)[C@H](CCCCN)NC(=O)[C@H](CC(C)C)NC(=O)[C@@](C)(NC(=O)[C@H](Cc2ccccc2)NC(=O)[C@H](Cc2ccc(O)cc2)NC(=O)[C@H](C)NC(=O)[C@@H](N)[C@@H](C)O)CCCC/C=C/CCCC[C@@](C)(C(=O)NCC(=O)N[C@@H](CCCNC(=N)N)C(=O)N[C@@H](Cc2c[nH]c3ccccc23)C(=O)O)NC1=O (H-TAYF[X1]LKL[X1]GRW-OH; staple (E) 5-9) | – | – | – | – | 48 | – | 44 | – | – | – | – | – | – | –
6 | CC(C)C[C@H](NC(=O)[C@H](Cc1ccccc1)NC(=O)[C@H](Cc1ccc(O)cc1)NC(=O)[C@H](C)NC(=O)[C@@H](N)[C@@H](C)O)C(=O)N[C@@H](CC(C)C)C(=O)N[C@@]1(C)CCC/C=C/CCC[C@@](C)(C(=O)N[C@@H](Cc2c[nH]c3ccccc23)C(=O)O)NC(=O)CNC(=O)[C@H](C)NC(=O)[C@H](CC(C)C)NC1=O (H-TAYFLL[S5]LAG[S5]W-OH; staple (E) 7-11) | – | – | – | – | > 100 | – | > 100 | – | – | – | – | – | – | –
7 | CC(C)C[C@H](NC(=O)[C@H](CCCCN)NC(=O)[C@H](CC(C)C)NC(=O)[C@H](CC(C)C)NC(=O)[C@H](Cc1ccccc1)NC(=O)[C@H](Cc1ccc(O)cc1)NC(=O)[C@H](C)NC(=O)[C@@H](NC(=O)c1ccc2c(c1)C(=O)OC21c2ccc(O)cc2Oc2cc(O)ccc21)[C@@H](C)O)C(=O)N[C@@H](C)C(=O)NCC(=O)N[C@@H](CCCNC(=N)N)C(=O)N[C@@H](Cc1c[nH]c2ccccc12)C(=O)O (mixture of isomers) | 25 | – | 70 | 13 | 17.5 | 5 | 6.2 | Not Active | – | – | – | – | – | –
8 | CC(C)C[C@@H]1NC(=O)[C@H](CCCCN)NC(=O)[C@H](CC(C)C)NC(=O)[C@@](C)(NC(=O)[C@H](Cc2ccccc2)NC(=O)[C@H](Cc2ccc(O)cc2)NC(=O)[C@H](C)NC(=O)[C@@H](NC(=O)c2ccc3c(c2)C(=O)OC32c3ccc(O)cc3Oc3cc(O)ccc32)[C@@H](C)O)CCC/C=C\CCC[C@@](C)(C(=O)NCC(=O)N[C@@H](CCCNC(=N)N)C(=O)N[C@@H](Cc2c[nH]c3ccccc23)C(=O)O)NC1=O (mixture of isomers) | 25 | – | > 125 | 11 | 5 | > 11 | 6 | Active | Active | Active | Active | Active | Active | Active
9 | CC(C)C[C@@H]1NC(=O)[C@H](CCCCN)NC(=O)[C@H](CC(C)C)NC(=O)[C@@](C)(NC(=O)[C@H](Cc2ccccc2)NC(=O)[C@H](Cc2ccc(O)cc2)NC(=O)[C@H](C)NC(=O)[C@@H](N)[C@@H](C)O)CC/C=C/CC[C@@](C)(C(=O)NCC(=O)N[C@@H](CCCNC(=N)N)C(=O)N[C@@H](Cc2c[nH]c3ccccc23)C(=O)O)NC1=O (H-TAYF[αMeNva(5-ylidene)]LKL[αMeNva(5-ylidene)]GRW-OH; staple (E) 5-9) | 14 | – | 40 | > 40 | 90 | – | 83 | – | – | – | – | – | – | –
10 | C=CCCCC[C@](C)(NC(=O)[C@H](CC(C)C)NC(=O)[C@H](CCCCN)NC(=O)[C@H](CC(C)C)NC(=O)[C@](C)(CCCCC=C)NC(=O)[C@H](Cc1ccccc1)NC(=O)[C@H](Cc1ccc(O)cc1)NC(=O)[C@H](C)NC(=O)[C@@H](N)[C@@H](C)O)C(=O)NCC(=O)N[C@@H](CCCNC(=N)N)C(=O)N[C@@H](Cc1c[nH]c2ccccc12)C(=O)O (H-TAYF[X3]LKL[X3]GRW-OH) | – | – | – | – | 61 | – | 43 | – | – | – | – | – | – | –
11 | CC(C)C[C@H](NC(=O)[C@H](CCCCN)NC(=O)[C@H](CC(C)C)NC(=O)[C@]1(C)CCC/C=C\CCC[C@](C)(N)C(=O)N[C@@H](C)C(=O)N[C@@H](Cc2ccc(O)cc2)C(=O)N[C@@H](Cc2ccccc2)C(=O)N1)C(=O)N[C@@H](C)C(=O)NCC(=O)N[C@@H](CCCNC(=N)N)C(=O)N[C@@H](Cc1c[nH]c2ccccc12)C(=O)O (H-[S5]AYF[S5]LKLAGRW-OH; staple (Z) 1-5) | > 100 | – | 25 | 4 | 53 | 6 | 19 | – | – | – | – | – | – | –
12 | C=CCCC[C@](C)(NC(=O)CNC(=O)[C@H](C)NC(=O)[C@H](CC(C)C)NC(=O)[C@](C)(CCCC=C)NC(=O)[C@H](CC(C)C)NC(=O)[C@H](CC(C)C)NC(=O)[C@H](Cc1ccccc1)NC(=O)[C@H](Cc1ccc(O)cc1)NC(=O)[C@H](C)NC(=O)[C@@H](N)[C@@H](C)O)C(=O)N[C@@H](Cc1c[nH]c2ccccc12)C(=O)O (H-TAYFLL[S5]LAG[S5]W-OH) | – | – | – | – | > 100 | – | > 100 | – | – | – | – | – | – | –
